Rows were chosen to be rich in hits. Some 1.8% of all compounds tested hit in one or more screens of this group.
NPY-Y2 antag: NPY-Y2 (human) receptor antagonism | P49146 | NPY-Y2 expressing cells, antagonist mode | inhibition, % at 2.7 µM | 140,000 tested, 0.99% active;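 note: 0% = vehicle with agonist challenge and 100% = reference antagonist with challenge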
Target sequence (P49146 whole entry, looked up): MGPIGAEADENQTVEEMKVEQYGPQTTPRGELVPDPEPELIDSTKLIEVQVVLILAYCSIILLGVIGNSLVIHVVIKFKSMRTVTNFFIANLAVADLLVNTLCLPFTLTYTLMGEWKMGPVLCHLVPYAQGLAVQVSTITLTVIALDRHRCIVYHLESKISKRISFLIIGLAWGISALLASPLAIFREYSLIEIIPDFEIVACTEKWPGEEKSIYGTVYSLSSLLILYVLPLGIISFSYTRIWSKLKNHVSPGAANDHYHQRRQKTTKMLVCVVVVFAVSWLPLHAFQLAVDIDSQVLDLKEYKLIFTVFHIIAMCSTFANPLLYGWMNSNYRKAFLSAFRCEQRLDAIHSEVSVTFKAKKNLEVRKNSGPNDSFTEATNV
NPY1 pot ag: potentiates or activates human NPY-Y1 receptor | P25929 | NPY-Y1 expressing cells, potentiator/agonist activation | activation, % at 3.6 µM | 220,000 tested, 0.37% active | AID 1304; in the data active = activation above about 33%, passing the limit was not always enough;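 note: cells stimulated with NPY at EC10 then isoproterenol at EC100; 0% = low agonist plus stimulus and 100% = saturating agonist plus stimulus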
NPY2 pot ag: human NPY-Y2 potentiation or agonism, primary screen | P49146 | cells expressing NPY-Y2, potentiator/agonist read-out | activation, % at 3.6 µM | 220,000 tested, 0.45% active | AID 1359; in the data active = activation above about 27%;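 note: cells stimulated with NPY near EC25 plus isoproterenol at EC100; 0% = vehicle plus submaximal agonist and 100% = vehicle plus saturating agonist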
NPY-Y1 antag: NPY-Y1 (human) receptor antagonism | P25929 | HEK293-CNG Y1 cells, membrane potential fluorescence; NPY at EC95, then isoproterenol | inhibition, % at 3.6 µM | 200,000 tested, 1% active;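 active = inhibition above the campaign mean inhibition of all tested compounds plus 3 SD, cut at about 20% in these data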;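 note: 0% = DMSO wells given NPY plus isoproterenol and 100% = isoproterenol alone without NPY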
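System: HEK293 cells with Y1 receptor plus CNG channel / Probe or stimulus: NPY 25 nM then isoproterenol 1 µM plus Ro 20-1724 25 µM / Compound: one concentration, 3.6 µM, in 0.4% DMSO / Schedule: compound incubation 1 h at room temperature, readout 45 min post-stimulation / Measured by: membrane potential fluorescence / Read-out: % inhibition of NPY effect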
NPY1 antag conf: human NPY-Y1 antagonism, confirmation. shares compounds with NPY-Y1 antag. HEK293-CNG NPY-Y1, membrane potential fluorescence, cAMP; NPY challenge against isoproterenol-raised cAMP. inhibition, % at 3.6 µM. 1,200 tested, 21% active. AID 1254; in the data active = inhibition above about 20%;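 note: 0% = vehicle with agonist plus stimulus and 100% = stimulus alone without agonist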
NPY2 antag ctr: antagonizes human NPY-Y2, counter-screen to NPY-Y1 antagonists. inhibition, % at 3.6 µM. shares compounds with NPY-Y1 antag. HEK293 NPY-Y2 CNG membrane potential fluorescence, antagonism; cells given NPY, then isoproterenol. AID 1255. 1,200 tested, 28% active;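 note: 0% = DMSO with agonist challenge and 100% = reference antagonist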
* hit, by the source's call; / = not tested or not shown. Cut-off read from the data, not from the text of the source, unless noted: active = inhibition above about 17%; inactive = the rest.

SMILES | NPY-Y2 antag | NPY1 pot ag | NPY2 pot ag | NPY-Y1 antag | NPY1 antag conf | NPY2 antag ctr
CCCn1nnc(NC(=O)C(c2ccccc2)c2ccccc2)n1 | 4 | 12 | 2 | 12 | / | /
Cc1c(Cl)cccc1NC(=O)COC(=O)c1c2c(nc3ccccc13)CCN(Cc1ccccc1)C2 | 12 | -32 | -2 | 8 | / | /
Clc1ccc(-c2csc(Nc3cccnc3)n2)cc1 | / | 16 | 24 | / | / | /
CCC(C)(C)n1nnnc1C(c1cccnc1)N1CCN(c2cccc(C(F)(F)F)c2)CC1 (centres undefined) | 17 | 2 | -7 | 25* | 14 | 8
COc1ccc(OC)c(CCNC(=O)CS(=O)(=O)Cc2nc(-c3ccccc3C)oc2C)c1 | 16 | -41 | -47 | 21* | 7 | 7
O=c1[nH]c(CSc2nnc(-c3ccccc3)n2C2CCCCC2)nc2ccccc12 | 0 | -4 | 10 | 30* | -2 | 0
Cc1ccccc1OCCCn1c(=O)sc2ccccc21 | 11 | -54 | -12 | 27* | 5 | 7
CN1Cc2cc(C(=O)c3cc(Cl)cc(CSc4ncccn4)c3O)cnc2NC1=O | 4 | 1 | -1 | 21* | -1 | 15
CC1CC(C)CN(C2CCN(Cc3cccnc3)CC2)C1 (centres undefined) | 1 | 0 | 8 | 21* | 0 | 4
Cc1ccccc1OCC(O)Cn1c(=N)n(Cc2ccccc2)c2ccccc21 (centres undefined) | / | -3 | -17 | / | / | /
CCCCCC(=O)Nc1ccccc1N1CCN(c2ccccc2)CC1 | 5 | -49 | -16 | 22* | 6 | 15
C=C(Cl)COc1ccc2c(CCCC)cc(=O)oc2c1 | 6 | -14 | -1 | 21* | 3 | 24*
Cc1nn(-c2ccccc2)c2sc(C(=O)O)cc12 | 13 | -52 | -19 | 25* | 22* | 15
O=C(CN1C(=O)COc2ccc(S(=O)(=O)N3CCOCC3)cc21)NCc1ccco1 | / | 1 | 7 | / | / | /
Cc1ccnc(NC(=O)Cn2cc([N+](=O)[O-])cn2)c1 | / | -8 | -3 | 4 | / | /
COc1ccc(/C=N/NC(=O)c2ccccc2OCc2ccccc2)c(OC)c1 | / | -41 | -64 | 25* | 7 | 15
c1cc2ccc3ccc(CN4CCOCC4)c4ccc(c1)c2c34 | 3 | -20 | -1 | 8 | / | /
CCOC(=O)C1CCN(C(=O)c2cccnc2Oc2ccccc2)CC1 | / | -20 | -21 | / | / | /
CC(C)COCC(CN(Cc1ccccc1)c1ccccc1)N1CCCC1 (centres undefined) | / | -11 | -22 | 31* | 18 | 17
COc1cc2cc(C)nc(Cc3cccc4ccccc34)c2cc1OC | 16 | -35 | -39 | 27* | 9 | 13
Brc1ccc(-c2csc(/N=C/N3CCCC3)n2)cc1 | / | -11 | -27 | 32* | 31* | 13
CCOC(=O)CSc1nc(-c2ccccc2)nc2ccc(F)cc12 | 13 | -13 | -16 | 23* | 10 | 10
COc1ccc(CC(=O)Nc2c3c(nn2-c2cccc(Cl)c2)CS(=O)(=O)C3)cc1 | 8 | 6 | 6 | 14 | / | /
CCN(CC)c1ccc(S(=O)(=O)N2CCOCC2)cc1NC(=O)CN1CCc2ccccc2C1 | / | 23 | 10 | 23* | 2 | 8
Cn1ncc(Br)c1NC(=O)CSc1ccc(Cl)cc1 | / | 8 | -4 | / | / | /
SMILES | NPY-Y2 antag | NPY1 pot ag | NPY2 pot ag | NPY-Y1 antag | NPY1 antag conf | NPY2 antag ctr
CCOc1ccc2[nH]cc(C(=O)NCCCN3CCOCC3)c(=O)c2c1 | / | -6 | 5 | 5 | / | /
Cc1cccc(C)c1OCCn1nc(C(=O)O)c2ccccc2c1=O | 10 | -35 | -30 | 24* | 17 | 23*
COC(=O)C1=C(C)NC2=C(C(=O)CC(C)(C)C2)C1c1cnn(C)c1C (centres undefined) | 0 | 2 | 1 | -3 | / | /
NNC(=O)c1cc2c(ccc3ccccc32)o1 | / | 5 | -4 | -2 | / | /
C#CCn1c(S(=O)(=O)Cc2ccc(OC)cc2)nc(-c2ccccc2)c1-c1ccccc1 | 12 | -4 | -27 | 20* | 8 | 4
Cc1ccc(S(=O)(=O)CCSc2n[nH]c(=O)n2-c2ccc3c(c2)OCCO3)cc1 | / | 8 | -20 | / | / | /
Cc1nn(C)c(C(=O)NNC(=O)Nc2cccc(C(F)(F)F)c2)c1Cl | / | 8 | 11 | -3 | / | /
Cc1ccc(Nc2c(-c3ccc(N4CCOCC4)cc3)nc3cnccn23)cc1 | / | 14 | 4 | / | / | /
O=C(c1cc(-c2ccccc2O)on1)N1CCc2ccccc2C1 | 6 | -7 | -21 | 3 | / | /
N/C(=N\OC(=O)Cc1cccs1)c1ccc([N+](=O)[O-])cc1 | 2 | 28 | -1 | 24* | 2 | 6
CCN1C(=O)C(NC(C)=O)c2cc(Br)ccc21 (centres undefined) | 9 | -15 | 6 | 13 | / | /
CC(C)Oc1ccc(C(=O)Nc2cccc3cccnc23)cc1 | / | -20 | -25 | 22* | 16 | 24*
Cc1ccc(NC(=O)C(c2ccccc2)C2CCCC2)cc1 (centres undefined) | 5 | -33 | 2 | 24* | 7 | 5
CCOC(=O)C1(Cc2cccc(OC)c2)CCN(Cc2cccn2-c2ccccn2)CC1 | / | -30 | -30 | 29* | 17 | 16
Cc1cccc(-c2noc(-c3ccccc3C(=O)NCC3CCCO3)n2)c1 (centres undefined) | 1 | -5 | -14 | 12 | / | /
Cc1ccc(NC(=S)NCCN(C2CCCCC2)C2CCCC2)cc1C | / | -12 | -2 | 28* | 8 | 13
Oc1ccccc1CNCCCNCc1ccccc1O | 10 | -70 | -16 | 30* | 12 | 17
CCOC(=O)c1cccc(NC(=O)CSc2nnc(COc3ccc(Cl)cc3)o2)c1 | 0 | -4 | -14 | 7 | / | /
Clc1ccc(OCCOCCN2CCc3ccccc3C2)c(Cl)c1 | 10 | -28 | -16 | 25* | 8 | 8
O=C(N/N=C/c1ccco1)c1cc(Br)ccc1OCc1ccccc1 | 10 | -53 | -19 | 10 | / | /
COc1cccc(NC(=O)c2cc([N+](=O)[O-])ccc2NCc2cccnc2)c1 | -2 | -3 | -2 | -3 | / | /
COc1cccc2c3c(c(C)nc12)CCN3c1ccccc1 | / | -46 | -21 | 23* | 19 | 21*
CCCN(c1ccc(C(=O)OC)cc1)S(=O)(=O)c1ccccc1 | / | -33 | -8 | 11 | / | /
CC(C)(C)c1ccccc1OCCCCN1CCCC1 | 6 | -12 | 1 | 12 | / | /

Bioassay records deposited in PubChem by The Scripps Research Institute Molecular Screening Center.
